Laboratory results published in ChEMBL document CHEMBL3232716, “Tailoring cytotoxicity of antimicrobial peptidomimetics with high activity against multidrug-resistant Escherichia coli” (J Med Chem, 2014).
pIC50: −log10 of the molar value. Values after ≈ are worked out from the molar mass of the structure shown. Square brackets hold non-standard residues; d marks the D form. Peptide text beside a SMILES is read from it. hArg = N=C(N)NCCCC[C@H](N)C(=O)O; Nphe = O=C(O)CNCc1ccccc1

Key:
Escherichia coli [1] = experiment: Antibacterial activity against NDM-1 producing Escherichia coli clinical isolate 74859898 after 18 hrs by microdilution broth method; type: functional
Acinetobacter baumannii = experiment: Antibacterial activity against multidrug-resistant Acinetobacter baumannii clinical isolate E2-1228625 after 18 hrs by microdilution broth method; type: functional
Staphylococcus aureus = experiment: Antibacterial activity against methicillin-resistant Staphylococcus aureus ATCC 33591 after 18 hrs by microdilution broth method; type: functional
How it was run: (§1)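 CLSI broth microdilution. […] Incubated 35 °C in ambient air for 18 h. MIC taken as the lowest concentration with no visible growth versus the compound-free control. Reported as median and range of three independent biological replicates run on separate days.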

Escherichia coli [2] = experiment: Antibacterial activity against Escherichia coli ATCC 25922 after 18 hrs by microdilution broth method; type: functional; how it was run: as §1
Enterococcus faecalis = experiment: Antibacterial activity against vancomycin-resistant Enterococcus faecalis ATCC 700221 after 18 hrs by microdilution broth method; type: functional
How it was run: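 CLSI broth microdilution. Incubated 35 °C in ambient air for 18 h. MIC taken as the lowest concentration with no visible growth versus the compound-free control. Reported as median and range of three independent biological replicates run on separate days.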

Escherichia coli [3] = experiment: Antibacterial activity against extended-spectrum beta-lactamase producing multidrug-resistant and colistin-susceptible Escherichia coli CTX-M-15 clinical isolate Aar 11 after 18 hrs by microdilution broth method; type: functional
[4] = Binding affinity to cholesterol containing synthetic POPC/POPG liposomal membrane at 20 uM by circular dichroism analysis; type: physicochemical; conditions: artificial membrane
How it was run: (§2)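 CD spectra recorded with 20 μM test compound and 2 mM liposomes in 10 mM Tris buffer, pH 7.5. Liposomes were roughly 100 nm: POPC/POPG 7:3 (bacterial model) or POPC/POPG/cholesterol 5:3:2 (mammalian model). Lipid concentration was standardized by enzymatic phospholipid colorimetric assay.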

Enterococcus faecium = experiment: Antibacterial activity against vancomycin-resistant Enterococcus faecium ATCC 700221 after 18 hrs by microdilution broth method; conditions: ATCC 700221, 18 h
[5] = Binding affinity to synthetic POPC/POPG liposomal membrane at 20 uM by circular dichroism analysis; type: physicochemical; conditions: artificial membrane; how it was run: as §2
HeLa = experiment: Cytotoxicity against human HeLa cells after 1 hr by MTS/PMS assay; type: cell-based
How it was run: (§3)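 Monolayers (passage 4–10) grown ~21–25 h to ~90% confluence. Seeding per well: HeLa 8000, HepG2 23 000, NIH 3T3 22 000, IEC-6 16 000, Caco-2 25 000. Cells washed with HBSS/10 mM Hepes pH 7.4 and exposed 1 h at 37 °C, 50 rpm, to compound 0–2000 μM in culture medium. MTS 240 μg/mL/PMS 2.4 μg/mL for 1.5–4 h, A492. Viability referenced to SDS and untreated controls; IC50 from one biological replicate in triplicate.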

[6] = Cytotoxicity against mouse NIH/3T3 cells after 1 hr by MTS/PMS assay; type: cell-based; conditions: NIH3T3, 1 h; how it was run: as §3
Caco-2 = experiment: Cytotoxicity against human Caco2 cells after 1 hr by MTS/PMS assay; type: cell-based; conditions: Caco-2, 1 h; how it was run: as §3
HUVEC = experiment: Cytotoxicity against HUVEC after 1 hr by MTS/PMS assay; type: cell-based; conditions: Homo sapiens
How it was run: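 HUVEC seeded at 15 000 cells/well on collagen-coated wells (0.6 μg/cm2), passage 4–10, grown to ~90% confluence over 21–25 h. Cells exposed to compound (0–2000 μM) in F-12K medium for 1 h at 37 °C. MTS 240 μg/mL with PMS 9.6 μg/mL in HBSS for 1.5–4 h, then A492. Viability referenced to 0.2% SDS and untreated cells; IC50 reported.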

HepG2 = experiment: Cytotoxicity against human HepG2 cells after 1 hr by MTS/PMS assay; type: cell-based; conditions: HepG2, 1 h; how it was run: as §3
[7] = Cytotoxicity against rat IEC-6 cells after 1 hr by MTS/PMS assay; type: cell-based; conditions: IEC-6, 1 h; how it was run: as §3
[8] = Hemolytic activity in human RBC after 1 hr; type: ADME, cell-based; conditions: Erythrocyte
How it was run: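 Fresh human erythrocytes washed in PBS pH 7.4. A 0.5% v/v suspension was mixed 1:1 with 2-fold dilutions of compound (8–1024 μM) and incubated 1 h at 37 °C, then centrifuged. Supernatant hemoglobin read at OD414. Melittin 400 μg/mL set 100% lysis and PBS set 0%. Value is the concentration giving 50% lysis.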

GENTAMICIN
MIC (Escherichia coli [1]): > 128 µM | MIC (Acinetobacter baumannii): > 128 µM | MIC (Staphylococcus aureus): 0.5 µM | MIC (Escherichia coli [2]): 0.25 µM | MIC (Enterococcus faecalis): > 128 µM | MIC (Escherichia coli [3]): 32 µM

CC(=O)N[C@@H](CCCCN)C(=O)N(CC(=O)N[C@@H](CCCCNC(=N)N)C(=O)N(CC(=O)N[C@@H](CCCCN)C(=O)N(CC(=O)N[C@@H](CCCCNC(=N)N)C(=O)N(CC(=O)N[C@@H](CCCCN)C(=O)N(CC(=O)N[C@@H](CCCCNC(=N)N)C(=O)N(CC(N)=O)Cc1ccccc1)Cc1ccccc1)Cc1ccccc1)Cc1ccccc1)Cc1ccccc1)Cc1ccccc1 (Ac-K[Nphe][hArg][Nphe]K[Nphe][hArg][Nphe]K[Nphe][hArg][Nphe]-NH2)
Activity [4]: Not Active | MIC (Enterococcus faecium): 32 µM (≈ 58.8 µg/mL) | MIC (Escherichia coli [1]; clinical isolate 74859898, 18 h): 1 µM (≈ 1.84 µg/mL) | Activity [5]: Not Active | MIC (Acinetobacter baumannii; clinical isolate E2-1228625, 18 h): 64 µM (≈ 118 µg/mL) | pIC50 (HeLa): 3.50 | pIC50 [6]: 3.20 | MIC (Staphylococcus aureus; ATCC 33591, 18 h): 64 µM (≈ 118 µg/mL) | pIC50 (Caco-2): < 3.00 | pIC50 (HUVEC): < 3.00 | MIC (Escherichia coli [2]; ATCC 25922, 18 h): 2 µM (≈ 3.67 µg/mL) | pIC50 (HepG2): 3.16 | MIC (Escherichia coli [3]; CTX-M-15, 18 h): 2 µM (≈ 3.67 µg/mL) | pIC50 [7]: 3.20 | pIC50 [8]: < 2.99
